Compound activity as filed in PubChem BioAssay.
RanGTP-Impb inh: inhibitors of RanGTP-importin-beta interaction, primary screen, biochemical, FRET, CFP-Ran, YFP-importin-beta, homogeneous; Ran GTPase (GTP-bound) - importin-beta complex; cell-free CFP-Ran/YFP-importin-beta FRET ratio; inhibition, % (concentration not given with the values); actives 1.1% (n = 300,000); AID 2216, 2009;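 active = more than half of the replicate wells show a fall in the fluorescence ratio signal beyond about 16%, limit read from the data, passing the limit was not always enough; inconclusive = exactly half of the replicate wells pass the set limit; inactive = fewer than half of replicates pass the limit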
Runt-CBFb FRET: inhibitors of RUNX1 Runt–CBFb binding, primary screen, biochemical, FRET, Cerulean-Runt, Venus-CBFb, uHTS; inhibition, % at 20 µM; Runt-related transcription factor 1 (Homo sapiens) + Core-binding factor subunit beta …; actives 0.46% (n = 220,000); Cerulean-Runt/Venus-CBFb FRET ratio 530/480, 1 h;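 active = inhibition over about 50% at 20 µM in the single-dose screen, limit read from the data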
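Assay system: Cerulean-Runt domain / Medium: Tris 50 mM pH 7.5, KCl, K2SO4, 0.01% BSA / Timing: protein complex preformed 1 h, compound exposure 1 h, room temperature, dark / Measured by: FRET, excitation 422 nm, emission at 530 and 480 nm / Evaluation: loss of energy transfer signal / Control set: 5 µM unlabeled CBFb as full-inhibition high control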
pCIP destab: p/CIP-EGFP fusion destabilizers, primary screen, fluorescence, F442A cells; Q05BA5; AID 1984, 2009; 16 h; decrease of EGFP signal, % at 10 µM; actives 0.01% (n = 290,000);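 active = EGFP signal decrease of at least 30% at 10 µM or well 3 SD below plate mean, unless failing retest; inactive = the rest, including hits failing retest or dose response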
Hck Nef HTS: inhibitors of Nef-activated human Hck kinase, primary screen, biochemical, Z-Lyte FRET, 384-well, Hck-YEEI. Tyrosine-protein kinase HCK (Homo sapiens), P08631. Recombinant Hck-YEEI plus Nef, Z-Lyte FRET kinase assay. inhibition, % at 20 µM. actives 0.68% (n = 220,000). AID 463187, 2010;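 active = Hck-Nef kinase inhibition above about 50%, limit read from the data; inactive = inhibition below that limit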
Pemphigus Ab inh: inhibitors of pemphigus antibody binding to DSG3, primary screen, biochemical, bead-based, flow cytometry, scFv-GFP. Desmoglein-3 (Homo sapiens), P32926. DSG3-coupled beads, scFv-anti-DSG3-GFP binding; active compounds read low. binding (percent of control), % at 10 µM. actives 0.48% (n = 310,000). AID 588358, 2011;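 active = binding more than 3 SD below its plate's average and above zero; inconclusive = below that plate limit but binding exactly zero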;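 also: hits lower antibody fragment binding to DSG3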
Target sequence (P32926 whole entry, looked up, the tested form may be a part): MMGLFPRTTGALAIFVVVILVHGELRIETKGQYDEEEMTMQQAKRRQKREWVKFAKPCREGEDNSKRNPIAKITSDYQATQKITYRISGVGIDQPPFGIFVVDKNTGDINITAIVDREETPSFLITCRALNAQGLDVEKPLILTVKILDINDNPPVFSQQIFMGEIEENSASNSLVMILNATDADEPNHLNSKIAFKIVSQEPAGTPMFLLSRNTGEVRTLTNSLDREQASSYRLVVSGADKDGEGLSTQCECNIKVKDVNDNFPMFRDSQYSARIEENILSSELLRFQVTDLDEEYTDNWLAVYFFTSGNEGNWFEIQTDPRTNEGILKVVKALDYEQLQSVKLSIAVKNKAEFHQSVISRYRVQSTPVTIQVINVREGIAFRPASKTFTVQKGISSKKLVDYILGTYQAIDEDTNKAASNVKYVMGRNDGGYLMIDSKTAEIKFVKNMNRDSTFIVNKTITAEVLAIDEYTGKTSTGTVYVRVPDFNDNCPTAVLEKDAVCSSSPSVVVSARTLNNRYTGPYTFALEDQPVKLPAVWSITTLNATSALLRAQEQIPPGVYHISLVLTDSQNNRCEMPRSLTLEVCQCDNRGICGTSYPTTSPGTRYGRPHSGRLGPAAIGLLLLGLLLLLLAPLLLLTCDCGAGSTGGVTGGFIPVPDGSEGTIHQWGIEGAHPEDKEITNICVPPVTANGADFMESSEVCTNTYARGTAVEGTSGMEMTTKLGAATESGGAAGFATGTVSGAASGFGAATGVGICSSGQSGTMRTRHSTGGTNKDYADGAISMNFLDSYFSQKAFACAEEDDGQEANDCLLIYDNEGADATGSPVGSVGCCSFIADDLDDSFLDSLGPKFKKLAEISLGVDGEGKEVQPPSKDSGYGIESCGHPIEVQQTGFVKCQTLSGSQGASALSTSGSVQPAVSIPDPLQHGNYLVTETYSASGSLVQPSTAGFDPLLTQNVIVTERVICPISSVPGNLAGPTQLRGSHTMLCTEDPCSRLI
Runt-SMMHC FRET: inhibitors of RUNX1 Runt–CBFb-SMMHC binding, primary screen, biochemical, FRET, Cerulean-Runt, Venus-CBFb-SMMHC, uHTS; inhibition, % at 20 µM; actives 0.74% (n = 220,000); AID 1434, 2008; Cerulean-Runt/Venus-CBFb-SMMHC FRET ratio 530/480, 1 h; Runt-related transcription factor 1 (Homo sapiens) + Core-binding factor subunit beta …;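 active = mean inhibition across duplicate retests at 20 µM reaching about 50%, limit read from the data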;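 also: inhibitors lower the FRET ratio by blocking Runt binding to CBFb-SMMHC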
Hck Nef conf: retest of Hck:Nef kinase inhibitor hits, confirmation, biochemical, Z-Lyte FRET, 384-well, p-Tyr peptide counterscreen. Recombinant Hck-YEEI:Nef, Z-Lyte FRET kinase assay. calls only at 10 µM. AID 463188, 2010. actives 28% (n = 1,300). shares compounds with Hck Nef HTS;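 active = average inhibition of at least 50%, with Z-scores no higher than 3 in both the phospho-tyrosine peptide and fluorescence counterscreens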
Hits are given with their value; - = inactive; ? = inconclusive; . = no result given; + = active, no number. Only some compounds are listed: those with a hit (about 2.1% of all), similar ones and a draw of the others.

SMILES | RanGTP-Impb inh | Runt-CBFb FRET | pCIP destab | Hck Nef HTS | Pemphigus Ab inh | Runt-SMMHC FRET | Hck Nef conf
Cc1ccc(N2C(=O)NC(=O)/C(=C\C=C\c3ccco3)C2=O)cc1 | - | - | - | - | - | - | .
Cc1cc(/C=C2\C(=O)NC(=O)N(Cc3ccco3)C2=O)c(C)n1-c1ccc(O)cc1 | - | - | - | - | - | - | .
CN1C(=O)C(=Cc2cn(CC#N)c3ccccc23)C(=O)N(C)C1=O | - | . | - | . | - | . | .
CC1Oc2cc3c(-c4c(O)cc(O)c5c(O)c6c(cc45)OC(C)C(C)C6=O)c(O)cc(O)c3c(O)c2C(=O)C1C (centres undefined) | - | - | - | - | . | - | .
CCCCC(=O)N/N=C/c1c(O)n(CCc2ccc(OC)c(OC)c2)c(=O)[nH]c1=O | - | - | - | 77.8 | - | - | -
COC(=O)C1=C(c2cc3ccccc3o2)C[C@@H]2CC[C@H]1N2C(=O)N1CCOCC1 | - | . | . | . | - | . | .
O=C1NC(=O)C(=Cc2ccc(OCCOc3ccc([N+](=O)[O-])cc3)cc2)C(=O)N1 | - | - | - | 62.7 | - | - | -
Cc1cc(/C=C2\C(=O)NC(=O)N(Cc3ccco3)C2=O)c(C)n1-c1ccc(C(=O)O)cc1 | - | - | - | 50.2 | - | - | -
O=C(Nc1ccccc1)N1Cc2ccccc2-n2nncc2C1 | . | . | . | . | - | . | .
O=C1NC(=O)C(=Cc2coc3ccc(O)cc3c2=O)C(=O)N1 | - | - | - | 78.2 | - | - | +
CCC1CN1P(=S)(N1CC1CC)N1CC1CC (centres undefined) | . | . | . | . | - | . | .
COc1ccc(OC)c(N2C(=O)NC(=O)/C(=C/c3ccc([N+](=O)[O-])s3)C2=O)c1 | - | - | - | 88.8 | - | - | -
COc1ccc(CCn2c(O)c(/C=N/NC(=O)c3ccncc3)c(=O)[nH]c2=O)cc1OC | - | - | - | - | - | - | .
CN1C(=O)C(=Cc2coc3ccccc3c2=O)C(=O)N(C)C1=O | - | - | - | 80.7 | . | - | +
COC(=O)C1=C(c2ccc3ccccc3c2)C[C@@H]2CC[C@H]1N2C(=O)N1CCCC1 | . | . | . | . | - | . | .
COc1ccc(-c2n(-c3ccccn3)c3ccccc3[n+]2-c2ccccn2)cc1 | - | - | - | - | - | - | .
CN1C(=O)NC(=O)/C(=C\C=C\c2ccccc2[N+](=O)[O-])C1=O | . | - | - | 93.3 | . | - | -
OC(c1cccc(Cl)c1)(c1cccc(Cl)c1)C1CN2CCC1CC2 (centres undefined) | - | - | - | - | - | - | .
COP(=O)(OC)C(NC(C)=O)C(Cl)(Cl)Cl (centres undefined) | - | - | - | - | - | - | .
O=C1NC(=O)N(c2ccccc2)C(=O)/C1=C/C=C/c1ccco1 | - | - | - | - | - | - | .
Cc1ccc2c(c1)=NC(=O)/C(=C/c1c(O)[nH]c(=O)[nH]c1=O)C=2 | - | - | - | 64.6 | - | - | +
COc1cc(/C=C2\C(=O)NC(=O)N(c3ccccc3)C2=O)c([N+](=O)[O-])cc1OC | . | - | - | - | - | - | .
O=c1c2ccccc2[se]n1-c1ccccc1 | - | - | - | 102.4 | - | - | +
CC1CCN(S(=O)(=O)c2ccc(NN=C(C#N)C#N)cc2)CC1 | . | - | - | - | . | - | .
CN(C)c1ccc(/C=C/C=C2/C(=O)NC(=O)N(c3ccccc3)C2=O)cc1 | - | - | - | 56.7 | - | - | -
SMILES | RanGTP-Impb inh | Runt-CBFb FRET | pCIP destab | Hck Nef HTS | Pemphigus Ab inh | Runt-SMMHC FRET | Hck Nef conf
Cc1cc(C=C2C(=O)NC(=S)NC2=O)c(C)n1C1CCCC1 | - | - | - | 71.0 | - | - | -
O=c1c2ccccc2nc(-c2ccccc2)n1-c1ccccc1 | - | - | - | - | . | - | .
O=C1NC(=S)N(C2CC2)C(=O)/C1=C/c1ccc2c(c1)CCN2CCCCl | - | - | - | - | - | - | .
C=CCN1C(=O)NC(=O)/C(=C/C=C/c2ccccc2)C1=O | - | - | - | 50.9 | - | - | -
CN1C(=O)C(=Cc2ccc(Sc3ccccc3)o2)C(=O)N(C)C1=S | - | . | . | . | - | . | .
Cc1ccc(N2C(=O)NC(=O)/C(=C\C=C\c3ccco3)C2=O)cc1C | - | - | - | 68.3 | - | - | -
O=C1NC(=O)N(CCc2ccc(F)cc2)C(=O)/C1=C\C=C\c1ccccc1 | . | - | - | - | - | - | .
O=c1oc2ccccc2c(O)c1C(c1ccc([N+](=O)[O-])cc1)c1c(O)c2ccccc2oc1=O | - | - | - | 72.9 | - | - | +
N#CC(C#N)=NNc1ccc(S(N)(=O)=O)cc1 | - | - | - | 52.5 | - | - | +
Oc1cccc(/C=N/NP(=S)(c2ccccc2)c2ccccc2)c1 | - | - | - | - | - | - | .
COc1ccc(Cn2c(N)c(C(=O)NCc3ccco3)c3nc4ccccc4nc32)cc1OC | . | - | - | 61.6 | - | 57.2 | -
O=C1NC(=O)N(c2ccc(Cl)cc2)C(=O)/C1=C\c1ccc(Sc2nc3ccccc3[nH]2)o1 | - | - | - | 57.2 | - | - | -
Cc1cccc(N2C(=O)/C(=C/c3ccc(CN(CCC#N)S(C)(=O)=O)o3)C(=O)NC2=S)c1 | - | - | - | 52.6 | . | - | -
Nc1c(C(=O)NCC2CCCO2)c2nc3ccccc3nc2n1Cc1ccco1 (centres undefined) | 63.7 | - | - | 59.6 | - | 81.0 | .
COc1ccc(OC)c(N2C(=O)/C(=C/c3ccco3)C(=O)NC2=S)c1 | - | . | - | . | . | . | .
CN1C(=O)C(=Cc2ccc(Sc3ccccc3)o2)C(=O)N(C)C1=O | . | - | - | 69.9 | - | - | -
O=C1NC(=S)N(c2ccc(F)cc2)C(=O)/C1=C\c1ccoc1 | . | - | - | 79.2 | - | - | +
O=c1[nH]oc2c1CCNC2 | . | . | . | . | - | . | .
O=C1NC(=O)N(Cc2ccccc2)C(=O)/C1=C\C=C\c1ccco1 | ? | - | - | 59.4 | - | - | -
CCN1C(=O)/C(=C/c2ccc3c(c2)CCN3CCCCl)C(=O)NC1=S | - | - | - | 55.1 | - | - | +
CC(C)N(C(=O)CCl)c1ccccc1 | . | . | . | . | - | . | .
CC(=O)N1CC(=O)Nc2ccc(Br)cc2C1c1ccc(F)cc1 (centres undefined) | - | . | - | . | - | . | .
O=C(Cn1cc(C=C2C(=O)NC(=O)NC2=O)c2ccccc21)NCC1CCCO1 (centres undefined) | - | . | - | . | - | . | .
CN1C(=O)/C(=C/C=C/c2ccco2)C(=O)NC1=S | - | - | - | 53.7 | 19.4 | - | -
